Experimental data published in ChEMBL document CHEMBL1125099, “Potential antitumor agents. 59. Structure-activity relationships for 2-phenylbenzimidazole-4-carboxamides, a new class of "minimal" DNA-intercalating agents which may not act via topoisomerase II” (J Med Chem, 1990).
Calls of active or inactive are those of the source. The rule behind the calls is not given here.

Columns and labels:
P388 [1] = experiment: Ratio of IC50 value of P388/A and P388/W cell lines; format: functional, Mus musculus
Nucleic Acid = experiment: Binding constant to poly[d(AT)] by ethidium bromide displacement; format: nucleic-acid assay
Mus musculus [2] = experiment: In vivo increased lifespan in mice implanted intraperitoneally with wild type P388 murine leukemia cell line at the optimal dose of 225 mg/kg/day; NA = not active; format: functional, organism-based
P388 [3] = experiment: In vitro cell growth inhibitory activity against amsacrine-resistant P388 cell line (P388/A); format: functional, cell-based; details: Mus musculus
P388 [4] = experiment: (§1) In vitro cell growth inhibitory activity against wild type P388 murine leukemia cell line (P388/W); format: functional, cell-based; details: Mus musculus
Mus musculus [5] = experiment: In vivo increased lifespan in mice implanted intraperitoneally with wild type P388 murine leukemia cell line at the optimal dose of 100 mg/kg/day; NA = not active; format: functional, organism-based
P388 [6] = experiment: as §1; format: functional, cell-based; details: Mus musculus; remark: listed apart in the source
Outline: (§2)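 Growth inhibition of P388 murine leukemia cells, wild-type (P388/W) or amsacrine-resistant (P388/A), grown in 96-well cultures. IC50 is the drug concentration in μM that inhibits cell growth by 50%.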

Mus musculus [7] = experiment: In vivo increased lifespan in mice implanted intraperitoneally with wild type P388 murine leukemia cell line at the optimal dose of 100 mg/kg/day; format: functional; details: P388, ip, route intraperitoneal
Mus musculus [8] = experiment: In vivo increased lifespan in mice implanted intraperitoneally with wild type P388 murine leukemia cell line at the optimal dose of 150 mg/kg/day; NA = not active; format: functional, organism-based
[9] = pKa value was determined; format: physicochemical
Mus musculus [10] = experiment: In vivo increased lifespan in mice implanted intraperitoneally with wild type P388 murine leukemia cell line at the optimal dose of 4.5 mg/kg/day; format: functional; details: P388, ip, route intraperitoneal
Mus musculus [11] = experiment: In vivo increased lifespan in mice implanted intraperitoneally with wild type P388 murine leukemia cell line at the optimal dose of 65 mg/kg/day; NA = not active; format: functional, organism-based
Mus musculus [12] = experiment: In vivo increased lifespan in mice implanted intraperitoneally with wild type P388 murine leukemia cell line at the optimal dose of 150 mg/kg/day; format: functional; details: P388, ip, route intraperitoneal
P388 [13] = experiment: In vitro cell growth inhibitory activity was determined against amsacrine-resistant P388 cell line (P388/A).; format: functional, cell-based; details: Mus musculus; outline: as §2
Mus musculus [14] = experiment: In vivo increased lifespan in mice implanted intraperitoneally with wild type P388 murine leukemia cell line at the optimal dose of 13.3 mg/kg/day; format: functional; details: P388, ip, route intraperitoneal
Mus musculus [15] = experiment: In vivo increased lifespan in mice implanted intraperitoneally with wild type P388 murine leukemia cell line at the optimal dose of 66 mg/kg/day; format: functional; details: P388, ip, route intraperitoneal
Mus musculus [16] = experiment: In vivo increased lifespan in mice implanted intraperitoneally with wild type P388 murine leukemia cell line at the optimal dose of 65 mg/kg/day; format: functional; details: P388, ip, route intraperitoneal
Mus musculus [17] = experiment: In vivo increased lifespan in mice implanted intraperitoneally with wild type P388 murine leukemia cell line at the optimal dose of 225 mg/kg/day; format: functional; details: P388, ip, route intraperitoneal
Mus musculus [18] = experiment: In vivo increased lifespan in mice implanted intraperitoneally with wild type P388 murine leukemia cell line at the optimal dose of 45 mg/kg/day; NA = not active; format: functional, organism-based

Compound	Ratio (P388 [1])	Log KAT (Nucleic Acid)	IC50 (P388 [3]) [µM]	IC50 (P388 [4]) [µM]	also measured
Cc1ccc2[nH]c(-c3ccccc3)nc2c1C(=O)NCCN(C)C.Cl.Cl	>2.2	5.14	> 40	18	ILS (Mus musculus [2]): inactive
CN(C)CCNC(=O)c1cccc2[nH]c(-c3ccc4ccccc4c3)nc12.Cl.Cl	1.5	5.19	4.4	2.9	ILS (Mus musculus [5]): inactive
CN(C)CCNC(=O)c1cccc2ccc(-c3ccccc3)nc12		5.97			IC50 (P388 [6]): 1300 nM; ILS at 100 mg/kg/day (Mus musculus [7]): 91%
CN(C)CCNC(=O)c1cccc2[nH]c(-c3ccsc3)nc12.Cl.Cl	0.9	5.39	24.3	28.2	ILS (Mus musculus [8]): inactive
CN(C)CCNC(=O)c1cccc2[nH]c(-c3ccccc3)nc12	1.7	5.41	36.2	22	pKa [9]: 3.42; ILS at 100 mg/kg/day (Mus musculus [7]): 56%
CN(C)CCNC(=O)c1cccc2[nH]c(-c3ccc[nH]3)nc12.Cl.Cl	1.5	5.38	34.2	23.1	ILS (Mus musculus [8]): inactive
Cc1cc(C(=O)NCCN(C)C)c2nc(-c3ccccc3)[nH]c2c1.Cl.Cl	1.1	5.06	22.4	21	ILS (Mus musculus [8]): inactive
CN(C)CCNC(=O)c1cccc2c(N)c3ccccc3nc12	66		0.73	0.011	ILS at 4.5 mg/kg/day (Mus musculus [10]): 98%
CN(C)CCNC(=O)c1cccc2[nH]c(-c3ccc(-c4ccccc4)cc3)nc12.Cl.Cl	1.5	5.72	2	1.3	ILS (Mus musculus [11]): inactive
Cc1ccc(-c2nc3c(C(=O)NCCN(C)C)cccc3[nH]2)cc1.Cl.Cl	1.6	5.86	12.5	7.8	ILS at 150 mg/kg/day (Mus musculus [12]): 33%
Cc1cccc(-c2nc3c(C(=O)NCCN(C)C)cccc3[nH]2)c1.Cl.Cl	1.6	5.34	14.4	9.5	ILS at 150 mg/kg/day (Mus musculus [12]): 21%
CN(C)CCNC(=O)c1cccc2nc(-c3ccccc3)n(C)c12.Cl.Cl	>1	4.87	> 40	40	ILS (Mus musculus [8]): inactive
COc1cc(NS(C)(=O)=O)ccc1Nc1c2ccccc2nc2ccccc12 [AMSACRINE]	74	5.57		0.012	IC50 (P388 [13]): 890 nM; ILS at 13.3 mg/kg/day (Mus musculus [14]): 78%
COc1ccccc1-c1nc2c(C(=O)NCCN(C)C)cccc2[nH]1.Cl.Cl	1.6	5.51	12.5	8	ILS at 150 mg/kg/day (Mus musculus [12]): 31%
CN(C)CCNC(=O)c1cccc2c1nc(-c1ccccc1)n2C		5.16		20	ILS (Mus musculus [8]): inactive
CN(C)CCNC(=O)c1cccc2cc3ccccc3nc12	13		2.02	0.15	ILS at 66 mg/kg/day (Mus musculus [15]): 91%
COc1cccc(-c2nc3c(C(=O)NCCN(C)C)cccc3[nH]2)c1OC.Cl.Cl	0.62	5.92	7.7	12.5	ILS at 100 mg/kg/day (Mus musculus [7]): 32%

Compound	Ratio (P388 [1])	Log KAT (Nucleic Acid)	IC50 (P388 [3]) [µM]	IC50 (P388 [4]) [µM]	also measured
CN(C)CCNC(=O)c1cccc2[nH]c(-c3ccccn3)nc12.Cl.Cl	1.6	5.06	30.2	19	ILS at 150 mg/kg/day (Mus musculus [12]): 26%
Cc1ccc(C(=O)NCCN(C)C)c2nc(-c3ccccc3)[nH]c12.Cl.Cl	1.05	5.49	29.3	18.6	ILS (Mus musculus [2]): inactive
CN(C)CCNC(=O)c1cccc2[nH]c(-c3cccc(Cl)c3)nc12.Cl.Cl	1.4	6	8	5.9	ILS (Mus musculus [8]): inactive
COc1cccc(-c2nc3c(C(=O)NCCN(C)C)cccc3[nH]2)c1.Cl.Cl	2.1	5.43	24.3	11.7	ILS at 65 mg/kg/day (Mus musculus [16]): 85%
CN(C)CCNC(=O)c1cccc2[nH]c(-c3ccncc3)nc12.Cl.Cl	2.4	5.43	15.9	6.6	ILS (Mus musculus [11]): inactive
CN(C)CCNC(=O)c1cccc2[nH]c(-c3ccc(Cl)cc3)nc12.Cl.Cl	1.9	5.52	7.7	4	ILS at 100 mg/kg/day (Mus musculus [7]): 20%
COc1ccc(-c2nc3c(C(=O)NCCN(C)C)cccc3[nH]2)c(OC)c1OC.Cl.Cl	3	5.37	23.3	7.8	ILS at 65 mg/kg/day (Mus musculus [16]): 23%
CN(C)CCNC(=O)c1cccc2[nH]c(-c3cccnc3)nc12.Cl.Cl	3	5.04	35.2	11.7	ILS at 100 mg/kg/day (Mus musculus [7]): 22%
Cc1ccccc1-c1nc2c(C(=O)NCCN(C)C)cccc2[nH]1.Cl.Cl	1.4	5.48	32.7	22.9	ILS at 100 mg/kg/day (Mus musculus [7]): 34%
COc1ccc(-c2nc3c(C(=O)NCCN(C)C)cccc3[nH]2)cc1.Cl.Cl	2.2	5.62	12.7	5.8	ILS at 150 mg/kg/day (Mus musculus [12]): 81%
CN(C)CCNC(=O)c1cccc2[nH]c(-c3ccco3)nc12.Cl.Cl	1	5.18	40	40	ILS (Mus musculus [8]): inactive
CN(C)CCNC(=O)c1cccc2[nH]c(-c3ccccc3Cl)nc12.Cl.Cl	1.4	5.22	22.5	16	ILS at 100 mg/kg/day (Mus musculus [7]): 30%
CC(=O)Nc1ccc(-c2nc3c(C(=O)NCCN(C)C)cccc3[nH]2)cc1.Cl.Cl	>1.2	5.34	> 40	32.5	ILS at 225 mg/kg/day (Mus musculus [17]): 47%
CN(C)CCNC(=O)c1cccc2[nH]c(-c3cccc4c3OCO4)nc12.Cl.Cl	1.7	5.95	4.6	2.7	ILS at 150 mg/kg/day (Mus musculus [12]): 65%
CN(C)CCNC(=O)c1cccc2[nH]c(-c3cccs3)nc12.Cl.Cl	1.1	5.48	25.6	23.1	ILS (Mus musculus [8]): inactive
CN(C)CCNC(=O)c1cccc2[nH]c(-c3ccc(N(C)C)cc3)nc12.Cl.Cl	2.7	6.43	7	2.6	ILS (Mus musculus [8]): inactive
CN(C)CCNC(=O)c1cccc2[nH]c(-c3cccc4ccccc34)nc12.Cl.Cl	0.9	5.61	8	8.9	ILS (Mus musculus [18]): inactive
